# Key:
# PI-3K = assay: PI-3K-dependent AKT phosphorylation; assay type: cell-based, human; conditions: read-out: IC50 PI-3K-mediated AKT phosphorylation; MCF7 cells, IGF-1 stimulated
# In short: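 MCF7 cells in RPMI 1640/10% FBS. Exposed to a concentration range of test compound for 1 h, then 50 ng/ml IGF-1 for 30 min. Western blot of AKT Ser473 relative to total AKT. Rise above unstimulated baseline in treated cells expressed as % of the rise in control cells. Mean of three independent experiments fitted to a sigmoidal dose-response curve for IC50.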
# SW620 cells = assay: clonogenic survival assay; assay type: cell-based, human
# LoVo cells = assay: clonogenic survival assay; assay type: cell-based, human
# In short: (§1)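 Cells in RPMI 1640/10% FBS were exposed in 6-well plates for 16 h to etoposide or doxorubicin with or without test compound (1 μM), or to test compound alone. Cells then harvested and reseeded in drug-free medium. Colonies stained with crystal violet after 10-14 days and counted automatically. Fold enhancement = survival with cytotoxic alone / survival with cytotoxic + 1 μM test compound. Means ± SD, n = 3.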
# MCF7 cells = assay: clonogenic survival assay; assay type: cell-based, human
# In short: as §1
# T47D cells = assay: clonogenic survival assay; assay type: cell-based, human
# In short: as §1
# MDA-MB-231 cells = assay: clonogenic survival assay; assay type: cell-based, human
# In short: as §1
# M059J cells = assay: clonogenic survival assay, DNA-PKcs-deficient cells; assay type: cell-based, human; conditions: clonogenic survival
# In short: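 Human glioblastoma M059J cells (DNA-PKcs-deficient) and M059-Fus-1 cells (chromosome 8 transfected; G-418 200 μg/ml) in DMEM/10% FBS. Etoposide or doxorubicin alone or with 1 μM test compound, or test compound alone, for 16 h. Reseeded drug-free. Crystal violet colony counts after 10-14 days. Fold enhancement as survival ratio. Means ± SD, n = 3.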
# MCF7 xenografts = assay: anti-tumour efficacy study, MCF7 xenografts; assay type: in vivo; conditions: MCF7 tumour-bearing mice
# SW620 xenografts = assay: anti-tumour efficacy study, SW620 xenografts; assay type: in vivo, mice
# In short: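 Female athymic CD1-nu/nu mice with s.c. SW620, n = 5/group, treated once tumours were palpable (~5 × 5 mm, day 8-10). Controls: saline i.p. daily. Test compound 10 mg/kg i.p. for 5 days. Etoposide phosphate 11.35 mg/kg i.p. (10 mg/kg etoposide) daily × 5. Combination: test compound i.p. once or twice daily × 5, first dose just before etoposide. Caliper volume a²×b/2; median RTV (day 0 = 1); time to RTV4.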
# V3 cells = assay: clonogenic survival assay, DNA-PKcs-deficient cells; assay type: cell-based, Chinese hamster; conditions: clonogenic survival
# In short: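 Chinese hamster ovary V3 cells (DNA-PKcs-deficient) and V3-YAC cells (human DNA-PKcs on YAC; kept under G-418 500 μg/ml) in RPMI 1640/10% FBS. Etoposide alone or with 1 μM test compound, or test compound alone, for 16 h. Reseeded drug-free. Crystal violet colony counts after 10-14 days. Fold enhancement as survival ratio. Means ± SD of 3 independent experiments.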
# [1] = 100 nM doxorubicin with or without 1 μM KU-0060648, 16 hr
# [2] = 1 μM etoposide with or without 1 μM KU-0060648, 16 hr
compound,measurement,setting,value
"O=c1cc(N2CCOCC2)oc2c(-c3cccc4c3sc3ccccc34)cccc12 [NU7441, reference compound]",IC50,PI-3K,3.9 ± 3.5 µM
"COc1cccc2c1C(=O)c1c(O)c3c(c(O)c1C2=O)C[C@@](O)(C(=O)CO)C[C@@H]3O[C@H]1C[C@H](N)[C@H](O)[C@H](C)O1 [doxorubicin, reference compound]",survival (clonogenic),"SW620 cells; SW620, 100 nM doxorubicin with or without 1 μM KU-0060648, 16 hr",0.06±0.06
same,survival (clonogenic),LoVo cells; [1],1.4±0.9
same,survival (clonogenic),"MCF7 cells; MCF7, 100 nM doxorubicin with or without 1 μM KU-0060648, 16 hr",42.3±13
same,survival (clonogenic),T47D cells; [1],9.0±3.2
same,survival (clonogenic),"MDA-MB-231 cells; MDA-MB-231, 100 nM doxorubicin with or without 1 μM KU-0060648, 16 hr",1.8±0.6
same,"fold more sensitive, DNA-PKcs-deficient M059J versus M059-Fus-1 cells",M059J cells,approximately 23 fold
"COc1cc([C@@H]2c3cc4c(cc3[C@@H](O[C@@H]3O[C@@H]5CO[C@@H](C)O[C@H]5[C@H](O)[C@H]3O)[C@H]3COC(=O)[C@H]23)OCO4)cc(OC)c1OP(=O)(O)O [etoposide phosphate, reference compound]",maximum body weight loss,MCF7 xenografts,3%
same,maximum body weight loss,SW620 xenografts; SW620 tumour-bearing mice,no body weight loss
same,time to RTV4 (median),"SW620 xenografts; SW620 xenografts, single agent or combination with once daily KU-0060648",6.5 days
"COc1cc([C@@H]2c3cc4c(cc3[C@@H](O[C@@H]3O[C@@H]5CO[C@@H](C)O[C@H]5[C@H](O)[C@H]3O)[C@H]3COC(=O)[C@H]23)OCO4)cc(OC)c1O [etoposide, reference compound]",survival (clonogenic),"SW620 cells; SW620, 1 μM etoposide with or without 1 μM KU-0060648, 16 hr",4.7±2.0
same,survival (clonogenic),LoVo cells; [2],3.5±0.5
same,survival (clonogenic),"MCF7 cells; MCF7, 1 μM etoposide with or without 1 μM KU-0060648, 16 hr",23±9
same,survival (clonogenic),T47D cells; [2],24±4
same,survival (clonogenic),"MDA-MB-231 cells; MDA-MB-231, 1 μM etoposide with or without 1 μM KU-0060648, 16 hr",16±10
same,"fold more sensitive, DNA-PKcs-deficient V3 versus V3-YAC cells",V3 cells,approximately 3 fold
same,"fold more sensitive, DNA-PKcs-deficient M059J versus M059-Fus-1 cells",M059J cells,approximately 2.5 fold

# Reference: article PMC3428850 (Molecular cancer therapeutics, 2012)
